Converted amounts (≈) assume the structure as drawn. A value given as a limit tells only on which side of the number the result lay.

Common to all, as to assay type: functional
In test [1] the test system is Staphylococcus aureus. In words: Antimicrobial activity against methicillin-resistant Staphylococcus aureus C3 after 24 hrs. The procedure, abridged:
(§1)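 MIC by dilution in nutrient broth. Anaerobic organisms were incubated in an anaerobic cabinet. Controls were the same organisms incubated without test compound.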

Test [2] has as its system Staphylococcus aureus. In words: Antimicrobial activity against methicillin-resistant Staphylococcus aureus A1 after 24 hrs. In short, it runs like this: as §1
Test [3] has as its system Clostridioides difficile. In words: Antimicrobial activity against Clostridium difficile Z229 after 48 hrs. The procedure, abridged: (§2)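 Anaerobes incubated in an anaerobic cabinet for broth MIC determination. Drug-free incubations of the same organisms served as controls. Value is the minimum inhibitory concentration.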
The test system of test [4] is Staphylococcus epidermidis. In words: Antimicrobial activity against Staphylococcus epidermidis 9 after 24 hrs. The procedure, abridged: as §1
Test [5] concerns Clostridioides difficile. The test can be described thus: Antimicrobial activity against Clostridium difficile O27 after 48 hrs. The procedure, abridged: as §2
The subject of test [6] is Cutibacterium acnes. The test can be described thus: Antimicrobial activity against Propionibacterium acnes C3 after 48 hrs. In short, it runs like this: as §1
Test [7] deals with Clostridioides difficile. In words: Antimicrobial activity against Clostridium difficile NCTC 11204 after 48 hrs. To be noted: NCTC 11204, 48 h. In short, it runs like this:
as §2

The test system of test [8] is Cutibacterium acnes. The test can be described thus: Antimicrobial activity against Propionibacterium acnes B5 after 48 hrs. In short, it runs like this: as §2
The subject of test [9] is Staphylococcus aureus. The test can be described thus: Antimicrobial activity against Staphylococcus aureus H1 after 24 hrs. The procedure, abridged: as §1
In test [10] the test system is Clostridioides difficile. The test can be described thus: Antimicrobial activity against Clostridium difficile Z162 after 48 hrs. The procedure, abridged:
as §2

The subject of test [11] is Staphylococcus epidermidis. The test can be described thus: Antimicrobial activity against Staphylococcus epidermidis 4 after 24 hrs. The procedure, abridged:
as §1

The test system of test [12] is Cutibacterium acnes. The test can be described thus: Antimicrobial activity against Propionibacterium acnes NCTC 737 after 48 hrs. The note with it: NCTC 737, 48 h. The procedure, abridged: as §1
The subject of test [13] is Staphylococcus aureus. In words: Antimicrobial activity against Staphylococcus aureus ATCC 6538 after 24 hrs. To be noted: ATCC 6538, 24 h. In short, it runs like this: as §1
In test [14] the test system is Staphylococcus aureus. The test can be described thus: Antimicrobial activity against Staphylococcus aureus K1 after 24 hrs. In short, it runs like this: as §1
In test [15] the test system is Cutibacterium acnes. The test can be described thus: Antimicrobial activity against Propionibacterium acnes C5 after 48 hrs. In short, it runs like this:
as §1

Test [16] has as its system Staphylococcus epidermidis. The test can be described thus: Antimicrobial activity against Staphylococcus epidermidis NCTC 11047 after 24 hrs. To be noted: NCTC 11047, 24 h. The procedure, abridged:
as §1

For test [17], the system named is Staphylococcus aureus. In words: Antimicrobial activity against methicillin-resistant Staphylococcus aureus E1 after 24 hrs. In short, it runs like this:
as §1

For `CC(C)NC(=S)N/N=C/C=C/c1ccco1`, the MIC (as a rule, the least concentration at which growth counts as inhibited) against Staphylococcus aureus [1] was greater than 256 µg/mL; against Staphylococcus aureus [2], greater than 256 µg/mL; with Clostridioides difficile [3], 128 µg/mL (≈ 539 µM); in [4], greater than 256 µg/mL; in the test with Clostridioides difficile [5], 64 µg/mL (≈ 270 µM); against Cutibacterium acnes [6], 1 µg/mL (≈ 4.21 µM). Further, the MIC was greater than 256 µg/mL in the test on Clostridioides difficile [7]; greater than 256 µg/mL against Cutibacterium acnes [8]; greater than 256 µg/mL against Staphylococcus aureus [9]; greater than 256 µg/mL against Clostridioides difficile [10]; greater than 256 µg/mL in test [11]; 32 µg/mL (≈ 135 µM) against Cutibacterium acnes [12]. In addition, the MIC is greater than 256 µg/mL against Staphylococcus aureus [13]; greater than 256 µg/mL in the test on Staphylococcus aureus [14]; 64 µg/mL (≈ 270 µM) against Cutibacterium acnes [15]; greater than 256 µg/mL in test [16]; greater than 256 µg/mL in the test on Staphylococcus aureus [17].

For the compound `CN[C@H](CC(C)C)C(=O)N[C@H]1C(=O)N[C@@H](CC(N)=O)C(=O)N[C@H]2C(=O)N[C@H]3C(=O)N[C@H](C(=O)N[C@H](C(=O)O)c4cc(O)cc(O)c4-c4cc3ccc4O)[C@H](O)c3ccc(c(Cl)c3)Oc3cc2cc(c3O[C@@H]2O[C@H](CO)[C@@H](O)[C@H](O)[C@H]2O[C@H]2C[C@](C)(N)[C@H](O)[C@H](C)O2)Oc2ccc(cc2Cl)[C@H]1O` [VANCOMYCIN], the minimum inhibitory concentration (MIC) was determined as 0.75 µg/mL (≈ 0.518 µM) in the test on Clostridioides difficile [5], 0.5 µg/mL (≈ 0.345 µM) against Clostridioides difficile [7], 0.5 µg/mL (≈ 0.345 µM) in the test on Cutibacterium acnes [12] and 1.5 µg/mL (≈ 1.04 µM) with Staphylococcus aureus [13].

For `CC(C)(C)NC(=S)N/N=C/C=C/c1ccc([N+](=O)[O-])o1`, the MIC in the test on Staphylococcus aureus [1] was greater than 256 µg/mL; against Staphylococcus aureus [2], greater than 256 µg/mL; against Clostridioides difficile [3], 64 µg/mL (≈ 216 µM); in test [4], greater than 256 µg/mL; against Clostridioides difficile [5], 64 µg/mL (≈ 216 µM); against Cutibacterium acnes [6] it was 8 µg/mL (≈ 27 µM). Besides, the MIC with Clostridioides difficile [7] was greater than 256 µg/mL; against Cutibacterium acnes [8], 32 µg/mL (≈ 108 µM); with Staphylococcus aureus [9] it was 64 µg/mL (≈ 216 µM); against Clostridioides difficile [10] it was 128 µg/mL (≈ 432 µM); in [11], greater than 256 µg/mL; against Cutibacterium acnes [12], 16 µg/mL (≈ 54 µM). Besides, the MIC with Staphylococcus aureus [13] was greater than 256 µg/mL; in the test with Staphylococcus aureus [14] it was 32 µg/mL (≈ 108 µM); in the test with Cutibacterium acnes [15], 16 µg/mL (≈ 54 µM); in test [16], greater than 256 µg/mL; in the test on Staphylococcus aureus [17], greater than 256 µg/mL.

Regarding `CC(C)(C)NC(=S)N/N=C/C=C/c1ccco1`, the MIC against Staphylococcus aureus [1] was greater than 256 µg/mL; in the test with Staphylococcus aureus [2], greater than 256 µg/mL; in the test on Clostridioides difficile [3], 64 µg/mL (≈ 255 µM); in test [4] it was greater than 256 µg/mL; against Clostridioides difficile [5] it was 64 µg/mL (≈ 255 µM); against Cutibacterium acnes [6], 4 µg/mL (≈ 15.9 µM). Further, the minimal inhibitory concentration (MIC) against Clostridioides difficile [7] was greater than 256 µg/mL; against Cutibacterium acnes [8], 64 µg/mL (≈ 255 µM); with Staphylococcus aureus [9], greater than 256 µg/mL; with Clostridioides difficile [10] it was greater than 256 µg/mL; in test [11] it was greater than 256 µg/mL; against Cutibacterium acnes [12], 64 µg/mL (≈ 255 µM). For the same compound, the MIC was greater than 256 µg/mL against Staphylococcus aureus [13]; greater than 256 µg/mL in the test on Staphylococcus aureus [14]; 1 µg/mL (≈ 3.98 µM) in the test on Cutibacterium acnes [15]; greater than 256 µg/mL in [16]; greater than 256 µg/mL in the test on Staphylococcus aureus [17].

`CC(C)NC(=S)N/N=C/C=C/c1ccc([N+](=O)[O-])o1`: the MIC in the test on Staphylococcus aureus [1] was greater than 256 µg/mL; in the test on Staphylococcus aureus [2], greater than 256 µg/mL; in the test on Clostridioides difficile [3], 64 µg/mL (≈ 227 µM); in [4], greater than 256 µg/mL; in the test with Clostridioides difficile [5], 64 µg/mL (≈ 227 µM); in the test on Cutibacterium acnes [6], 32 µg/mL (≈ 113 µM). The MIC is greater than 256 µg/mL against Clostridioides difficile [7]; 32 µg/mL (≈ 113 µM) against Cutibacterium acnes [8]; 256 µg/mL (≈ 907 µM) with Staphylococcus aureus [9]; greater than 256 µg/mL in the test with Clostridioides difficile [10]; 64 µg/mL (≈ 227 µM) in [11]; 32 µg/mL (≈ 113 µM) in the test on Cutibacterium acnes [12]. For the same compound, the MIC against Staphylococcus aureus [13] was greater than 256 µg/mL; in the test on Staphylococcus aureus [14], greater than 256 µg/mL; in the test with Cutibacterium acnes [15], 64 µg/mL (≈ 227 µM); in [16], 64 µg/mL (≈ 227 µM); against Staphylococcus aureus [17] it was greater than 256 µg/mL.

On to `CNC(=S)N/N=C/C=C/c1ccco1`, for which the minimal inhibitory concentration (MIC) was greater than 256 µg/mL against Staphylococcus aureus [1]; greater than 256 µg/mL in the test on Staphylococcus aureus [2]; 128 µg/mL (≈ 612 µM) in the test on Clostridioides difficile [3]; greater than 256 µg/mL in test [4]; 64 µg/mL (≈ 306 µM) against Clostridioides difficile [5]; 16 µg/mL (≈ 76.5 µM) against Cutibacterium acnes [6]. Further, the MIC against Clostridioides difficile [7] was greater than 256 µg/mL; in the test with Cutibacterium acnes [8] it was 32 µg/mL (≈ 153 µM); against Staphylococcus aureus [9], greater than 256 µg/mL; in the test on Clostridioides difficile [10], greater than 256 µg/mL; in test [11] it was 128 µg/mL (≈ 612 µM); with Cutibacterium acnes [12], 32 µg/mL (≈ 153 µM). Moreover, the MIC against Staphylococcus aureus [13] is greater than 256 µg/mL; against Staphylococcus aureus [14], greater than 256 µg/mL; against Cutibacterium acnes [15] it was 1 µg/mL (≈ 4.78 µM); in test [16], greater than 256 µg/mL; against Staphylococcus aureus [17], greater than 256 µg/mL.

The record behind these values is ChEMBL document CHEMBL1141626, “Thiosemicarbazones active against Clostridium difficile” (2008).
